28 molecules from ChEMBL document CHEMBL1132212, “Structure-activity relationship of small-sized HIV protease inhibitors containing allophenylnorstatine” (J Med Chem, 1999) can be followed below.

As a reminder, the inhibition is the share of the control response that was lost under treatment. Usually Ki stands for a dissociation constant, usually derived from enzyme kinetics or from competition with a known ligand. For orientation: IC50 means the concentration that gives 50% inhibition. The low end stands for greater potency in that assay, the high end for weaker potency in that assay. The bioavailability is dose-corrected exposure relative to a reference, in per cent. What is called half-life is the time needed for the level to fall by half in the phase considered. Read a high half-life as slow loss. One may read the Tmax as the time from dosing to the highest level. For orientation: Cmax means the maximum level reached in the sampled fluid or tissue.

Data set [1] has as its target Human immunodeficiency virus type 1 protease (Human immunodeficiency virus 1) (UniProt Q72874). The data set can be described thus: Inhibition of recombinant HIV-1 protease (NY-5) using 5 uM.
Data set [2] addresses Human immunodeficiency virus type 1 protease (Human immunodeficiency virus 1, UniProt Q72874). The experiment in a line: Inhibition of recombinant HIV-1 protease (NY-5).
Data set [3] concerns the target Human immunodeficiency virus type 1 protease (Human immunodeficiency virus 1) (UniProt Q72874). The data set can be described thus: Inhibition of recombinant HIV-1 protease (NY-5) using 50 nM.
For the next data set, the system named is CEM-SS. The experiment in a line: Antiviral activity was determined based on inhibition of HIV-1 IIIB induced cytopathic effects in CEM-SS cells in vitro using tetrazolium reagent. It is filed as functional, cell-based. The note with it: Homo sapiens. An outline of the steps:
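CEM-SS cells (2.5 × 10^4 cells/mL) were cultured with HIV-1 IIIB and compound in RPMI-1640 with 10% FCS and gentamicin for 6 days at 37 °C in 5% CO2. The virus titer was set to kill all cells by day 6. Cytopathic effect was read by XTT staining, and IC50 was taken as the mean of duplicates.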
Background: Damage to the host cells serves as the signal in cytopathic effect assays.

A short description of data set [4]: Toxic concentration was determined for CEM-SS cells. It is filed as toxicity, cell-based. The note with it: human, read-out: TC50 (the source's name). An outline of the steps: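 CEM-SS cells (2.5 × 10^4 cells/mL) were exposed to compound in RPMI-1640 with 10% FCS and gentamicin for 6 days at 37 °C in 5% CO2. Viability was read by XTT staining, and TC50 was taken as the mean of duplicates.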

For data set [5], the target named is Human immunodeficiency virus type 1 protease (Human immunodeficiency virus 1) (UniProt Q72874). The experiment in a line: Inhibition of recombinant HIV-1 protease (NY-5) using 50 nM. An outline of the steps:
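Recombinant HIV-1 protease (NY5 sequence) was expressed in E. coli and purified. It was preincubated with inhibitor in DMSO for 5 min at 37 °C in MES–NaOH pH 6.0 with DTT and EDTA. Substrate H-SQNYPIV-OH was then added for 60 min at 37 °C, and the reaction was stopped with TFA. The PIV product was measured by reverse-phase HPLC at 215 nm against a synthetic standard.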

Data set [6] is described as follows: Bioavailability in rat after i.d. administration. It is filed as ADME, organism-based. The conditions noted are these: in vivo. An outline of the steps: (§1)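 Three male Sprague–Dawley rats (300–400 g) per compound were anesthetized and dosed at 10 mg/kg in 50% PEG. Dosing was iv via the femoral vein or id by tube into the duodenum. Plasma was extracted with internal standard and analyzed by C18 HPLC with UV at 210 nm. Analysis was noncompartmental; F was calculated from id vs iv AUC. Values are mean ± SEM.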

Data set [7] can be described thus: Plasma half life was determined in rats after intravenous administration of the drug. The class given is ADME, organism-based. The note with it: rat. An outline of the steps: as §1
Data set [8] can be described thus: Time of maximum plasma concentration (Tmax) was determined in rats after intraduodenal administration of the drug. The note with it: rat. It is filed as ADME, organism-based. The essentials: as §1
Data set [9] is described as follows: Maximum plasma concentration (Cmax) was determined in rats after intraduodenal administration of the drug. It is filed as ADME, organism-based. More on the design: route intraduodenal. The conditions noted are these: rat. An outline of the steps:
as §1

Take `CCc1cccc(CC)c1OCC(=O)N[C@@H](Cc1ccccc1)[C@H](O)C(=O)N1CSC[C@H]1C(=O)NC(C)(C)C`: the inhibition in data set [1] came out at 62%.
Consider `Cc1c(O)cccc1C(=O)N[C@@H](Cc1ccccc1)[C@H](O)C(=O)N1CSC[C@H]1C(=O)NCc1ccccc1`, for which the Ki in data set [2] turned out to be 59 nM. For the same molecule, the inhibition in data set [3] turned out to be 43%.
The molecule `Cc1c(O)cccc1C(=O)N[C@@H](Cc1ccccc1)[C@H](O)C(=O)N1CSC(C)(C)[C@H]1C(=O)NCc1ccccc1Cl` gave an IC50 with CEM-SS of 34 nM. Also, the CC50 in data set [4] is over 20 µM. Besides, the inhibition in [5] turned out to be 95%. Besides, in [2], the Ki came to 0.29 nM.
As to `Cc1ccccc1OCC(=O)N[C@@H](Cc1ccccc1)[C@H](O)C(=O)N1CSC[C@H]1C(=O)NC(C)(C)C`, the inhibition in [1] was found to be 82%.
For the molecule `Cc1ccc(CNC(=O)[C@@H]2CSCN2C(=O)[C@@H](O)[C@H](Cc2ccccc2)NC(=O)c2cccc(O)c2C)cc1`, the inhibition in data set [5] was 13%.
In turn, `Cc1c(O)cccc1C(=O)N[C@@H](Cc1ccccc1)[C@H](O)C(=O)N1CSC[C@H]1C(=O)NC(C)(C)C` registered a bioavailability in data set [6] of 33.9%. In [7], the half-life worked out at 59 min. For the same molecule, the Tmax in data set [8] was 30 min. In the data set on CEM-SS, this molecule came in with an IC50 of over 200 nM. For the same molecule, the CC50 in data set [4] was over 20 µM. Besides, the inhibition in data set [1] is 97%; in data set [5], 36%. Also, the Ki in data set [2] came to 24.9 nM. The Cmax in [9] came out at 2910 nM.
`CCCc1c(O)cccc1C(=O)N[C@@H](Cc1ccccc1)[C@H](O)C(=O)N1CSC[C@H]1C(=O)NC(C)(C)C`: the inhibition came out at 92% in data set [1] and 17% in data set [5].
In the case of `Cc1cccc(CNC(=O)[C@@H]2CSCN2C(=O)[C@@H](O)[C@H](Cc2ccccc2)NC(=O)c2cccc(O)c2C)c1`, the inhibition in data set [5] turned out to be 18%.
For the molecule `CCCc1cccc(C)c1OCC(=O)N[C@@H](Cc1ccccc1)[C@H](O)C(=O)N1CSC[C@H]1C(=O)NC(C)(C)C`, the inhibition is 97% in data set [1] and 35% in data set [5].
For `Cc1c(N)cccc1C(=O)N[C@@H](Cc1ccccc1)[C@H](O)C(=O)N1CSC[C@H]1C(=O)NC(C)(C)C`, in data set [1], the inhibition is 81%.
In the data set on CEM-SS, `Cc1cccc(C)c1OCC(=O)N[C@@H](Cc1ccccc1)[C@H](O)C(=O)N1CSC[C@H]1C(=O)NC(C)(C)C` came in with an IC50 of over 200 nM. Moreover, in data set [4], the CC50 is over 20 µM. Moreover, the inhibition was determined as 95% in data set [1] and 56% in data set [5]. Besides, the Ki in data set [2] is 21.7 nM.
On to `CCc1cccc(C)c1OCC(=O)N[C@@H](Cc1ccccc1)[C@H](O)C(=O)N1CSC[C@H]1C(=O)NC(C)(C)C`, for which the inhibition in [1] is 94%; in [5] it was 32%.
`Cc1ccc(OCC(=O)N[C@@H](Cc2ccccc2)[C@H](O)C(=O)N2CSC[C@H]2C(=O)NC(C)(C)C)cc1`: the inhibition in [1] is 44%.
Molecule `CCc1c(O)cccc1C(=O)N[C@@H](Cc1ccccc1)[C@H](O)C(=O)N1CSC(C)(C)[C@H]1C(=O)NCc1ccccc1C` gave a bioavailability in data set [6] of 10%. Also, in data set [7], the half-life is 126 min. The Tmax in data set [8] is 10 min. In addition, the IC50 in the data set with CEM-SS stood at 11 nM. Further, the CC50 in [4] is over 20 µM. Also, in data set [5], the inhibition was 97%. The inhibition constant Ki in data set [2] was 0.19 nM. This molecule also showed a Cmax in data set [9] of 230 nM.
Consider `Cc1ccccc1C(=O)N[C@@H](Cc1ccccc1)[C@H](O)C(=O)N1CSC[C@H]1C(=O)NC(C)(C)C`, for which the inhibition in data set [1] was 75%.
In data set [6], `CCc1c(O)cccc1C(=O)N[C@@H](Cc1ccccc1)[C@H](O)C(=O)N1CSC[C@H]1C(=O)NC(C)(C)C` yielded a bioavailability of 36.2%. Further, the half-life in data set [7] is 74 min. Besides, in data set [8], the Tmax is 30 min. Further, the inhibition in data set [1] stood at 98%; in data set [5] it was 46%. For the same molecule, the Ki in [2] stood at 22.2 nM. This molecule also yielded a Cmax in [9] of 1730 nM.
On to `CC(C)(C)NC(=O)[C@@H]1CSCN1C(=O)[C@@H](O)[C@H](Cc1ccccc1)NC(=O)c1ccccc1`, for which, in data set [1], the inhibition is 52%.
The molecule `Cc1cccc(C)c1OCC(=O)N[C@@H](Cc1ccccc1)[C@H](O)C(=O)N1CSC(C)(C)[C@H]1C(=O)NC(C)(C)C` showed an IC50 with CEM-SS of over 200 nM. In [4], the CC50 is over 20 µM. Moreover, the inhibition in [1] is 97%; in data set [5], 35%. Moreover, the Ki in data set [2] turned out to be 1.4 nM.
Molecule `CS[C@H](NC(=O)COc1cccc2cnccc12)C(=O)N[C@@H](Cc1ccccc1)[C@H](O)C(=O)N1CSC[C@H]1C(=O)NC(C)(C)C` showed an IC50 in the data set with CEM-SS of 34 nM. Further, the CC50 in data set [4] is over 20 µM. Besides, the Ki in data set [2] was determined as 0.74 nM.
For the molecule `Cc1cccc(C)c1CNC(=O)[C@@H]1CSCN1C(=O)[C@@H](O)[C@H](Cc1ccccc1)NC(=O)c1cccc(O)c1C`, in data set [5], the inhibition was found to be 75%. Also, in data set [2], the Ki amounted to 4.8 nM.
For the molecule `CC(C)(C)NC(=O)[C@@H]1CSCN1C(=O)[C@@H](O)[C@H](Cc1ccccc1)NC(=O)c1cccc(O)c1`, the inhibition in data set [1] worked out at 76%.
For the molecule `CC(C)(C)NC(=O)[C@@H]1CSCN1C(=O)[C@@H](O)[C@H](Cc1ccccc1)NC(=O)COc1ccccc1`, the inhibition in [1] was 48%.
`CS[C@H](NC(=O)COc1cccc2cnccc12)C(=O)N[C@@H](Cc1ccccc1)[C@H](O)C(=O)N1CSC(C)(C)[C@H]1C(=O)NC(C)(C)C` yielded an IC50 in the data set on CEM-SS of 6 nM. Besides, the CC50 in data set [4] is over 20 µM. In data set [2], the Ki came to 0.088 nM.
With `CCc1c(O)cccc1C(=O)N[C@@H](Cc1ccccc1)[C@H](O)C(=O)N1CSC(C)(C)[C@H]1C(=O)NC(C)(C)C`, the bioavailability in data set [6] is 37%. For the same molecule, the half-life in data set [7] was determined as 84 min. The Tmax in data set [8] was 30 min. In the data set on CEM-SS, half-maximal inhibition (IC50) was put at 92 nM. Further, the CC50 in data set [4] is over 20 µM. Also, the inhibition was found to be 99% in [1] and 84% in [5]. The Ki in data set [2] was found to be 2.24 nM. The same molecule registered a Cmax in [9] of 1160 nM.
Consider `Cc1ccccc1CNC(=O)[C@@H]1CSCN1C(=O)[C@@H](O)[C@H](Cc1ccccc1)NC(=O)c1cccc(O)c1C`, for which, in data set [6], the bioavailability came out at 32.3%. The molecule further gave a half-life in [7] of 41 min. For the same molecule, the Tmax in data set [8] was 30 min. Besides, the IC50 with CEM-SS is over 200 nM. In addition, the CC50 in data set [4] was over 20 µM. Besides, the inhibition constant Ki in data set [2] is 8.9 nM. Also, the Cmax in data set [9] turned out to be 770 nM.
Regarding `Cc1cccc(OCC(=O)N[C@@H](Cc2ccccc2)[C@H](O)C(=O)N2CSC[C@H]2C(=O)NC(C)(C)C)c1`, the inhibition in data set [1] turned out to be 38%.
For the molecule `Cc1c(O)cccc1C(=O)N[C@@H](Cc1ccccc1)[C@H](O)C(=O)N1CSC(C)(C)[C@H]1C(=O)NCc1ccccc1C(F)(F)F`, in data set [5], the inhibition was found to be 88%.
The molecule `Cc1c(O)cccc1C(=O)N[C@@H](Cc1ccccc1)[C@H](O)C(=O)N1CSC(C)(C)[C@H]1C(=O)NC(C)(C)C` returned a bioavailability in data set [6] of 39.4%. In data set [7], this molecule displayed a half-life of 83 min. Moreover, in data set [8], the Tmax was 30 min. For the same molecule, in the data set on CEM-SS, 19 nM corresponded to half-maximal inhibition (IC50). Besides, in data set [4], the CC50 is over 20 µM. Moreover, the inhibition came to 99% in data set [1] and 88% in [5]. Also, the Ki in data set [2] came out at 5.14 nM. In addition, the highest level in data set [9] (Cmax) was 2600 nM.
